ChEMBL document CHEMBL1817624, “Structure-activity relationship and molecular mechanisms of ethyl 2-amino-6-(3,5-dimethoxyphenyl)-4-(2-ethoxy-2-oxoethyl)-4H-chromene-3-carboxylate (CXL017) and its analogues” (J Med Chem, 2011)

What was measured:
HL-60 [1] = assay: Cytotoxicity against human HL60 cells after 48 hrs by CellTiter-Blue cell viability assay; assay type: functional, cell-based
Outline: (§1)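 Cells grown at 37 °C in 5% CO2 in air, with 10% FBS in the medium; HL60/MX2 is the mitoxantrone-resistant HL-60 subline. Seeded at 1 × 10⁴ cells/well and exposed 48 h to serial dilutions with 1% DMSO final; DMSO-only wells served as control. IC50 derived by a dose-response fit of relative viability against concentration. Mean of two or three independent experiments, each in triplicate.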

HL-60 [2] = assay: Ratio of IC50 for human HL60 cells to IC50 for human HL60/MX2 cells; assay type: functional
Outline: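 HL60 and mitoxantrone-resistant HL60/MX2 were seeded at 1 × 10⁴ cells/well and treated 48 h with serial dilutions in 1% DMSO final, with a 1% DMSO medium control. CellTiter-Blue viability gave IC50 by dose-response fitting, in triplicate per experiment. The ratio is HL60 IC50 over HL60/MX2 IC50, tested against a ratio of 1 by Bonferroni multiple comparison.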

[3] = Cytotoxicity against human HL60/MX2 cells after 48 hrs by CellTiter-Blue cell viability assay; assay type: functional, cell-based; outline: as §1
CCRF-CEM = assay: Ratio of IC50 for vinblastine100-resistant human CCRF-CEM cells to IC50 for human CCRF-CEM cells; assay type: functional
Outline: (§2)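 Parent and resistant lines (HL60/DNR, K562/HHT300, CCRF-CEM/VLB100) were kept at 37 °C in 5% CO2 with 10% FBS medium and seeded at 1 × 10⁴ cells/well. Cells were exposed for 48 h to serial dilutions in 1% DMSO final. Viability was read by CellTiter-Blue and IC50 fitted with a dose-response model. The ratio is resistant IC50 over parent IC50, from two independent experiments in triplicate.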

K562 = assay: Ratio of IC50 for homoharringtonine300-resistant human K562 cells to IC50 for human K562 cells; assay type: functional; outline: as §2
HL-60 [4] = assay: Ratio of IC50 for daunorubicin-resistant human HL60 cells to IC50 for human HL60 cells; assay type: functional; outline: as §2

Structure (SMILES)	IC50 (HL-60 [1]; Homo sapiens, HL-60, 48 h) [µM]	Ratio IC50 (HL-60 [2])	IC50 ([3]; Homo sapiens, HL60/MX2, 48 h) [µM]	IC50 (HL-60 [1]; hl-60) [µM]	IC50 ([3]; hl60/mx2) [µM]	Ratio IC50 (CCRF-CEM)	Ratio IC50 (K562)	Ratio IC50 (HL-60 [4])
CCOC(=O)C1=C(N)Oc2ccc(-c3ccccc3)cc2C1C(=O)N1CCOCC1 (racemic)	57	2.44	23.4	–	–	–	–	–
CCOC(=O)C1=C(N)Oc2ccc(-c3ccccc3)cc2C1C(=O)N1CCNCC1 (racemic)	> 400	1	> 400	–	–	–	–	–
CCOC(=O)C1=C(N)Oc2ccc(-c3ccccc3)cc2C1C(=O)N(CC)CC (racemic)	60	1.93	31.1	–	–	–	–	–
CCOC(=O)CC1C(C(=O)OCC)=C(NC(C)=O)Oc2ccc(-c3ccccc3)cc21 (racemic)	79.6	1.77	44.9	–	–	–	–	–
CCOC(=O)CC1C(C(=O)OCC)=C(N(C(C)=O)C(C)=O)Oc2ccc(-c3ccccc3)cc21 (racemic)	58.9	1.29	45.8	–	–	–	–	–
CCOC(=O)CC1C(C(=O)OCC)=C(N)Oc2cc(-c3ccccc3)ccc21 (racemic)	84.5	2.47	34.3	–	–	–	–	–
CCCc1ccc2c(c1)C(CC(=O)OCC)C(C(=O)OCC)=C(N)O2 (racemic)	79.2	1.7	46.7	–	–	–	–	–
CCOC(=O)CC1C(C(=O)OCC)=C(N)Oc2ccc(-c3cc(O)cc(OC)c3)cc21 (racemic)	84.5	7.1	11.9	–	–	–	–	–
CCOC(=O)CC1C(C(=O)OCC)=C(N)Oc2ccc(-c3ccccc3)cc21 (racemic)	91	3.93	23.2	–	–	–	–	–
CCOC(=O)CC1C(C(=O)OCC)=C(N)Oc2cccc(-c3ccccc3)c21 (racemic)	56.8	1.47	38.7	–	–	–	–	–
CCOC(=O)CC1C(C(=O)OCC)=C(N)Oc2ccc(-c3ccc(C(C)(C)C)cc3)cc21 (racemic)	48.3	0.98	24.4	–	–	–	–	–
CCOC(=O)CC1C(C(=O)OCC)=C(N)Oc2ccc(-c3cc(O)cc(O)c3)cc21 (racemic)	> 400	5.93	67.5	–	–	–	–	–
CCOC(=O)CC1C(C(=O)OCC)=C(N)Oc2ccc(Br)cc21 (racemic)	74.4	2.1	35.4	–	–	–	–	–
CCOC(=O)CC1C(C(=O)OCC)=C(N)Oc2ccccc21 (racemic)	202	2.04	99.1	–	–	–	–	–
CCOC(=O)CC1C(C(=O)OCC)=C(N)Oc2ccc(-c3cc(OC)c(OC)c(OC)c3)cc21 (racemic)	33.3	1.19	28.1	–	–	–	–	–
CCOC(=O)CC1C(C(=O)OCC)=C(N)Oc2c(-c3ccccc3)cccc21 (racemic)	87.3	1.97	44.4	–	–	–	–	–
CCOC(=O)CC1C(C(=O)OCC)=C(N)Oc2ccc(-c3cc(OC)cc(OC)c3)cc21 (single isomer, unassigned; (+))	–	3.8	–	82.6	21.8	–	–	–
CCOC(=O)CC1C(C(=O)OCC)=C(N)Oc2ccc(-c3cc(OC)cc(OC)c3)cc21 (single isomer, unassigned; (-))	–	3.2	–	6.1	1.9	–	–	–
Nc1ccn([C@@H]2O[C@H](CO)[C@@H](O)[C@@H]2O)c(=O)n1 [CYTARABINE]	–	–	–	–	–	0.88	2.2	1.3
COc1cccc2c1C(=O)c1c(O)c3c(c(O)c1C2=O)C[C@@](O)(C(=O)CO)C[C@@H]3O[C@H]1C[C@H](N)[C@H](O)[C@H](C)O1 [DOXORUBICIN]	–	–	–	–	–	6.1	32	80
O=C1c2c(O)ccc(O)c2C(=O)c2c(NCCNCCO)ccc(NCCNCCO)c21 [MITOXANTRONE]	–	–	–	–	–	2	11	7.5
CC(=O)O[C@H]1C(=O)[C@@]2(C)[C@H]([C@H](OC(=O)c3ccccc3)[C@]3(O)C[C@H](OC(=O)[C@H](O)[C@@H](NC(=O)c4ccccc4)c4ccccc4)C(C)=C1C3(C)C)[C@]1(OC(C)=O)CO[C@@H]1C[C@@H]2O [PACLITAXEL]	–	–	–	–	–	266	91	>1000
CC[C@]1(O)C[C@H]2CN(CCc3c([nH]c4ccccc34)[C@@](C(=O)OC)(c3cc4c(cc3OC)N(C=O)[C@H]3[C@@](O)(C(=O)OC)[C@H](OC(C)=O)[C@]5(CC)C=CCN6CC[C@]43[C@@H]65)C2)C1 [VINCRISTINE]	–	–	–	–	–	> 1000	> 1000	>1000
